Test results: PMC3466390 (Biomaterials, 2012)
Entries after “also recorded” stand apart in the source; their conditions may differ.

Key:
[1] = tested on: P. aeruginosa (ATCC 27853); assay: Antibacterial assay on hydrogel surfaces; format: cell-based, Pseudomonas aeruginosa; conditions: 10^5 CFU/dm^2, 24 h, 37°C, n=3
In short: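 Peptide stocks in sterile water were mixed 1:1 with BTP (100 mM, 300 mM NaCl, pH 7.4) to gel, held 3 h at 37°C, then equilibrated overnight under BTP (50 mM, 150 mM NaCl, pH 7.4), which was then removed. Blood-agar-grown bacteria (18-20 h) at 10⁴ CFU/mL in TSB were applied to the gel surface for 24 h at 37°C. OD625 was compared with bare polystyrene: % non-viable = [1 − OD surface/OD control]×100.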

E. coli [2] = assay: Atomic force microscopy imaging of bacteria on gel; format: cell-based, Escherichia coli; conditions: 2 wt% hydrogel, 2 h incubation, 37°C
S. aureus (ATCC 25923) = assay: Antibacterial assay on hydrogel surfaces; format: cell-based, Staphylococcus aureus; conditions: 0.5, 1, 1.5 and 2 wt% hydrogels, 10^5 CFU/dm^2, 24 h, 37°C, n=3
In short: (§1)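 Gels (0.5–2 wt%) formed in wells by mixing peptide stocks in sterile water 1:1 with BTP buffer (100 mM, 300 mM NaCl, pH 7.4). They were held 3 h at 37°C, then equilibrated overnight under BTP (50 mM, 150 mM NaCl, pH 7.4), and the buffer was removed. Bacteria were grown overnight on blood agar, applied at 10^4 CFU/mL in TSB, and incubated 24 h at 37°C, with bare plastic as control. After a TSB wash, OD625 of the overlying solution was corrected for dilution and scattering. % non-viable = [1 − OD surface/OD control]×100; triplicate.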

E. coli [3] = assay: Antibacterial assay in the presence of Ca2+; format: cell-based, Escherichia coli; conditions: 1 wt% hydrogel, 0, 0.1, 1, 10 and 20 mM Ca2+, 37°C, CFU count, n=3
[4] = Oscillatory rheology of hydrogels; format: physicochemical; conditions: 1 wt% gel, 0.2% strain
In short: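 A 2 wt% peptide solution in chilled water was mixed with an equal volume of BTP (100 mM, 300 mM NaCl, pH 7.4). It was loaded on a 25 mm parallel plate at 5°C with a 0.5 mm gap, then ramped to 37°C over 100 s. G′ and G″ were followed by a 1 h time sweep at 6 rad/s and 0.2% strain. For recovery, 1000% strain was applied for 30 s at 6 rad/s, followed by a second 1 h sweep.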

P. aeruginosa = format: cell-based
[5] = tested on: human red blood cells (hRBCs); format: cell-based
S. aureus = assay: Antibacterial assay in the presence of Ca2+; format: cell-based, Staphylococcus aureus; conditions: 1 wt% hydrogel, 0, 0.1, 1, 10 and 20 mM Ca2+, 37°C, CFU count, n=3
E. coli (ATCC 25922) = assay: Antibacterial assay on hydrogel surfaces; format: cell-based, Escherichia coli; conditions: 0.5, 1, 1.5 and 2 wt% hydrogels, 10^5 CFU/dm^2, 24 h, 37°C, n=3
In short: as §1

[6] = CD spectroscopy of folding and self-assembly; format: physicochemical
In short: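 Peptides were measured at 1 wt% in chilled water, or as chilled 2 wt% aqueous stock mixed 1:1 with BTP stock (100 mM, 300 mM NaCl, pH 7.4) and left to gel in the cell. Scans ran 200–260 nm at 37°C in a 0.1 mm quartz cell. Mean residue ellipticity was [θ] = (θobs/10lc)/r.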

Row | Substance | antibacterial activity of hydrogel surface against P. aeruginosa, in words ([1]; 0.5 wt% hydrogel) | antibacterial activity of hydrogel surface against P. aeruginosa, in words ([1]; 1.5 wt% hydrogel) | antibacterial activity of hydrogel surface against P. aeruginosa, in words ([1]; 2 wt% hydrogel) | morphology of E. coli on gel surface by AFM (E. coli [2]) | antibacterial activity of hydrogel surface against S. aureus, in words (S. aureus (ATCC 25923)) | antibacterial activity (percent non-viable bacteria) in the presence of Ca2+ (E. coli [3]) | storage modulus (G') ([4]; 50 mM BTP, 150 mM NaCl, pH 7.4, 37°C, after 1 h, 6 rad/s) | recovery of initial mechanical rigidity after shear-thinning ([4]; 37°C, 1000% strain for 30 s, then 1 h at 6 rad/s) | live-dead result at the gel surface (cytostatic or cytotoxic) (P. aeruginosa) | live-dead result at the gel surface, short incubation, compared with 24 h (P. aeruginosa; 2 wt% hydrogel, 2 h incubation) | hemolytic activity [5] | antibacterial activity (percent non-viable bacteria) in the presence of Ca2+ (S. aureus) | antibacterial activity of hydrogel surface against E. coli, in words (E. coli (ATCC 25922)) | folding/assembly state by CD ([6]; 1 wt% peptide in BTP buffer with NaCl, pH 7.4, 37°C) | folding/assembly state by CD ([6]; 1 wt% peptide in water, 37°C) | hemolytic activity as a function of wt% [5]
1 | VKVRVRVRV^DPPTRVRVRVKV [PEP6R] | only marginally active | extremely potent | extremely potent | membrane surface has collapsed and appears highly punctated | inhibit E. coli and S. aureus proliferation at all weight percentages | progressively attenuated with increasing concentrations of Ca^2+ | increase in mechanical rigidty | about 90% | cytotoxic | identical | low hemolytic activity | progressively attenuated with increasing concentrations of Ca^2+ | inhibit E. coli and S. aureus proliferation at all weight percentages; also recorded: quantitatively kills E. coli at all weight percents tested |  |  | 
2 | VRVRVRVRV^DPPTRVRVRVRV-NH2 [PEP8R] |  |  |  |  | capable of inhibiting both E. coli and S. aureus proliferation, irrespective of the peptide weight percentage used |  |  |  |  |  | about 25% |  | capable of inhibiting both E. coli and S. aureus proliferation, irrespective of the peptide weight percentage used | folded and assembled into β-sheet structures | unfolded peptide | decreases in a concentration dependent manner
